This is a sample that favours compounds with a hit; in the whole collection about 4.7% have one here.
SKN-1 inh: inhibitors of C. elegans SKN-1. C. elegans VP596 Pgst-4::GFP/RFP ratio, acrylamide-induced, 24 h. inhibition, % at 21.8 µM. 360,000 tested, 0.49% active;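 active means interference check ratio from 0.5 to 1.5 plus GFP to RFP signal ratio inhibition reaching or exceeding a fixed threshold, cut at about 30% in these data, passing the limit was not always enough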
MPTP inh: permeability transition pore inhibition; isolated mouse mitochondria, Ca2+ swelling absorbance, 30 min; inhibition, % at 10 µM; 360,000 tested, 1.4% active; AID 602449;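 active means inhibition of 50% or more, scaled per plate between neutral and stimulator controls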
ADAM10 inh: inhibits human ADAM10 | O14672 | recombinant ADAM10, EDANS/DABCYL FRET peptide cleavage, 3 h | inhibition, % at 7 µM | 370,000 tested, 0.62% active | AID 720582;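 active means inhibition above a per-campaign cutoff equal to the mean of compounds falling between control-based bounds plus 3 SD, cut at about 20% in these data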
Target sequence (O14672 214-748 limits assumed): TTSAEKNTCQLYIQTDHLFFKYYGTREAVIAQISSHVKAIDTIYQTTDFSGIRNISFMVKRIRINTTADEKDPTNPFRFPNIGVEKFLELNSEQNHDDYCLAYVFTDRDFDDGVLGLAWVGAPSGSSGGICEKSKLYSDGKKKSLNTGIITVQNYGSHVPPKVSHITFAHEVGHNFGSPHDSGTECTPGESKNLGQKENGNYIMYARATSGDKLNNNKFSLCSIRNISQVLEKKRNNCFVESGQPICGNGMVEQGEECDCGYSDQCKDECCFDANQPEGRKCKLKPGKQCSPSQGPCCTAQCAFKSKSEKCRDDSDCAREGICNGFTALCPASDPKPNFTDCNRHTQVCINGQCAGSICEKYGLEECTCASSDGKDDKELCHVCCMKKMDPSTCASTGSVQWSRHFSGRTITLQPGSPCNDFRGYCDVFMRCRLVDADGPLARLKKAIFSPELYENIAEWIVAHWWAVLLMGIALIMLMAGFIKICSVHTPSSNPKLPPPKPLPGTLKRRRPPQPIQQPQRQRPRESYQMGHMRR
ADAM17 inh: inhibits human ADAM17. recombinant ADAM17, EDANS/DABCYL FRET peptide cleavage. inhibition, % at 6.95 µM. 370,000 tested, 0.83% active. AID 720648;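 active means inhibition above the mean of compounds lying between control limits plus 3 SD, set per campaign, cut at about 8.5% in these data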
GRIN3A LBD mod: modulators (binders) of human NR3A ligand-binding domain | Tm shift relative to glycine control, % at 25 µM | 340,000 tested, 2.5% active | NR3A LBD differential scanning fluorimetry, Tm shift; 0% = protein alone, 100% = glycine-bound protein;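 active means melting temperature shift of at least 10% of the positive control shift, at one fixed dose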
MT1-MMP act inh: inhibitors of human MT1-MMP activation; P50281; HT1080 RFP-PRO-GFP cells, GFP/RFP ratio fluorescence, overnight; percent of plate control window, DMSO zero; GFP/RFP ratio change, % at 20 µM; 360,000 tested, 0.061% active;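 active means GFP/RFP ratio change of at least 30% with cell ATP level not reduced by more than half and red fluorescence within 50% of control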
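Assay system: RFP-PRO-GFP reporter HT1080 cells; read-out basis: GFP/RFP fluorescence ratio; benchmarks: DMSO wells and RFP-L50D-GFP cells; doses: 20 µM single dose, 1% DMSO; schedule: overnight cell settling, then overnight compound exposure, 37 °C, 5% CO2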
Hits are given with their value; . = inactive; / = no result given.

SMILES	SKN-1 inh	MPTP inh	ADAM10 inh	ADAM17 inh	GRIN3A LBD mod	MT1-MMP act inh
Brc1ccc(OCc2ccccc2)c(CNCC2CCCO2)c1 (centres undefined)	.	.	.	.	.	.
Cc1cccc(OCc2nnc(N)s2)c1C	.	.	.	.	12.2	.
COc1ccc(NS(=O)(=O)c2cccs2)c(OC)c1	.	.	.	.	15	.
COc1cc2c(cc1NC(=O)C(C)OC(=O)c1ccc(S(=O)(=O)Nc3ccccc3Cl)cc1)oc1ccccc12 (centres undefined)	.	.	.	.	10.2	.
Cc1cc(NS(=O)(=O)c2ccc(NC(=O)/C=C/c3ccc(C)o3)cc2)nc(C)n1	.	.	.	.	.	.
N#C/C(=C/c1ccc(Br)s1)C(=O)NCCc1c[nH]c2ccccc12	.	.	.	.	23.4	.
O=C(/C=C\c1ccco1)Nc1nc(-c2ccc3ccccc3c2)cs1	39	.	.	.	25	.
O=C(NCc1ccncc1)c1ccc(NS(=O)(=O)c2ccc(F)cc2)cc1	.	.	.	.	.	.
CCCCOc1ccc(/C=C/C(=O)Nc2ccc([N+](=O)[O-])cc2C)cc1	.	.	.	.	.	.
N/C(=N\OC(=O)Cc1cccs1)c1ccccc1	.	.	.	.	.	.
Cc1nn(-c2ccccc2)c(Cl)c1C(=O)Nc1c(C)n(C)n(-c2ccccc2)c1=O	.	.	.	.	.	.
COc1cc(N=Nc2cccc(S(N)(=O)=O)c2)c2ccccc2c1N	.	.	.	.	12.9	.
CC(Oc1ccc(Cl)cc1Cl)c1nc(-c2ccc(NC(=O)c3cccnc3)cc2)no1 (centres undefined)	.	.	.	.	11.8	.
CCSc1nnc(NC(=O)C2CC=CCC2C(=O)O)s1 (centres undefined)	.	.	.	.	.	.
Cc1ccc(C(=O)Nc2ccc(C(=O)N/N=C/c3ccc(C)o3)cc2)cc1	.	.	.	.	15	.
C=CCN1C(C(=O)OCC)CSCCS1(=O)=O (centres undefined)	/	/	.	.	/	/
O=C(CN1CCCN(S(=O)(=O)c2ccc(Br)s2)CC1)Nc1ccc(Cl)cc1	.	.	20	.	.	.
CC1(C)S[C@@H]2[C@H](NC(=O)C(C(=O)O)c3ccccc3)C(=O)N2[C@H]1C(=O)O (some centres undefined)	.	.	/	/	.	.
O=c1[nH]c2cc(Cl)c(Cl)cc2o1	.	.	.	.	.	.
CCN1/C(=C/c2ccc3ccccc3[n+]2CCCS(=O)(=O)[O-])C=Cc2cc(C)ccc21	39	.	.	.	.	.
COC(=O)c1cc(OC)c(OC)cc1NC(=S)Nc1cc(Cl)ccc1OC	.	.	.	.	.	.
O=C(CN1CCCCC1)Nc1ccc(S(=O)(=O)N2CCCCCC2)cc1	.	.	.	.	11	.
COc1ccc(OC)c(S(=O)(=O)N/N=C(/C)c2c[nH]c3ccccc23)c1	.	.	.	.	25.2	.
O=C(COc1ccc(F)cc1)NNC(=O)Cn1ccc(C(F)(F)F)n1	.	.	.	.	.	.
O=C(Nc1ccc(C(=O)O)cc1)Nc1ccc([N+](=O)[O-])cc1	.	.	.	.	.	.
SMILES	SKN-1 inh	MPTP inh	ADAM10 inh	ADAM17 inh	GRIN3A LBD mod	MT1-MMP act inh
COc1ccc(/C=C/C(=O)Nc2ccc(OC)nc2)cc1	.	.	.	.	26	.
CCn1cc(/C=N/NC(=O)c2cc3c(ccc4ccccc43)o2)c2ccccc21	.	.	.	.	25.6	.
CCOC(=O)c1cc(C)n(S(=O)(=O)c2ccc(C)cc2)c1C	.	.	.	.	14	.
COc1cc(NC(=O)c2ccc(OC)c([N+](=O)[O-])c2)ccc1NC(=O)c1cccs1	.	.	.	.	38	.
CCOc1cc(/C=N/NC(=O)c2cc(C3CC3)[nH]n2)ccc1O	.	.	.	.	25.5	.
CC(=O)Nc1ccc(/C=C/c2ccc3cccc([N+](=O)[O-])c3n2)cc1	.	.	.	.	26	.
O=C(NCCc1c[nH]c2ccccc12)C(=O)c1c[nH]c2ccccc12	.	.	.	.	24.6	.
O=c1c2ccccc2c(C=Nc2cccc(O)c2)c(O)n1-c1ccc2c(c1)OCO2	.	.	.	.	.	.
Cc1nc(-c2ccc(C(=O)Nc3cccc(Br)c3)cc2)cs1	.	.	.	.	32	.
CSc1nc(-c2ccccc2)c(-c2ccccc2)[nH]1	.	.	.	.	.	.
CCC(=O)Nc1nnc(SCC(=O)c2ccc3c(c2)Cc2ccccc2-3)s1	.	.	.	.	11	.
CC(NC(=O)CN1CCN(CC(=O)Nc2ccccc2Cl)CC1)c1ccc(Br)cc1 (centres undefined)	.	.	.	.	.	.
N#Cc1cccc(NC(=O)NCCc2c[nH]c3ccccc23)c1	.	.	.	.	10.7	.
COCCNC(=O)c1ccc2c(=O)n(Cc3ccco3)c(SCC(=O)Nc3ccc(OC)cc3OC)nc2c1	.	.	.	.	.	.
Cc1cc(C(=O)Nc2cccc(NC(=O)c3ccco3)c2)ccc1[N+](=O)[O-]	.	.	.	.	.	.
COc1cc2c(=O)n(Cc3ccco3)c(=O)n(CC(=O)c3ccc(Br)cc3)c2cc1OC	.	.	.	.	13.6	.
Oc1ccc(/C=N/Nc2nc(-c3ccc(Cl)cc3)cc(C(F)(F)F)n2)cc1	.	.	.	.	31.6	.
Cc1ccc(S(=O)(=O)N2[C@@H](c3cccc(C)c3)C(C(=O)O)=C[C@H]2CC2CCCC2)cc1	.	.	.	.	.	.
Cc1ccc(NC(=O)c2cccc(NC(=O)/C=C/c3ccco3)c2)cc1C	.	.	.	.	15	.
O=C(Nc1cccnc1)Nc1cccc(F)c1	.	.	.	.	.	.
CC(=O)Nc1ccc(N2S(=O)(=O)c3ccccc3S2(=O)=O)cc1	.	.	.	.	11	.
O=C(Nc1ccc(Cl)cc1)c1ccc(-c2ccccn2)s1	.	.	.	.	31	.
CCOc1ccc(S(=O)(=O)N2CCCC2)cc1	.	.	.	.	13	.
COc1ccc(C(=O)Nc2ccc(NC(=O)C3CC3)cn2)cc1	.	.	.	.	.	.
O=C(Nc1ccc2cccnc2c1)c1ccc(Br)cc1	.	.	.	.	.	.
COc1ccc(CCNC(=O)c2cc(COc3c(F)cccc3F)on2)c(OC)c1	.	.	.	.	.	.

Screens deposited in PubChem BioAssay by several laboratories.
